Tests used:
[1] = Biodistribution in CD1 mouse urine at 300 kBq, iv after 60 mins by gamma counting; format: ADME, organism-based; details: in vivo, 1 h
Outline: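 Female CD-1 mice received 300 kBq of the radiotracer i.v.; 3–6 animals per time point were anaesthetised at 5, 30, 60 or 120 min p.i. Blood and urine were collected, animals were killed by cervical dislocation, and organs were dissected and weighed. Activity was counted in a calibrated gamma counter and expressed as % injected dose per g wet tissue, mean with SD.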

Femur = assay: Biodistribution in CD1 mouse flushed femur at 300 kBq, iv after 60 mins by gamma counting; format: ADME, organism-based; details: in vivo, 1 h
Outline: (§1)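 Female CD-1 mice received [18F]1 (300 kBq) i.v.; 3–6 animals per time point anesthetized at 5, 30, 60 or 120 min p.i., blood and urine collected, animals euthanized by cervical dislocation, organs dissected and weighed. Radioactivity counted in a calibrated gamma counter; % ID/g = tissue counts / initial dose counts / tissue weight; means with SD.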

Mus musculus [2] = assay: Biodistribution in CD1 mouse facial nucleus in brain saggital section at 24 MBq, iv at 45 mins by autoradiography; format: ADME, organism-based; details: in vivo, 0.75 h
Outline: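 Female CD-1 mouse given [18F]1 (24 MBq) i.v. and sacrificed at 45 min. Brain hemispheres frozen in isopentane (−35 °C), cut into 12 µm sagittal cryosections, thaw-mounted, air-dried and exposed to 18F-sensitive storage phosphor screens. Anterior olfactory bulb served as nontarget region for target-to-nontarget ratios.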

Mus musculus [3] = assay: Biodistribution in CD1 mouse gonads at 300 kBq, iv after 120 mins by gamma counting; format: ADME, organism-based, Gonad; details: in vivo, 2 h; outline: as §1

[18F]CC1OC2(CCN(Cc3ccccc3)CC2)c2ccccc21 (centres undefined)
Drug uptake [1]: 45.5 % ID/g | Drug uptake (Femur): 1.18 % ID/g | Drug uptake (Mus musculus [2]): Active | Drug uptake (Mus musculus [3]): 3.55 % ID/g

Source: ChEMBL document CHEMBL1938297, “Synthesis, radiofluorination and pharmacological evaluation of a fluoromethyl spirocyclic PET tracer for central σ1 receptors and comparison with fluoroalkyl homologs” (Bioorg Med Chem, 2012)
